procasp3 activ = procaspase-3 (human) activation | recombinant procaspase-3 D3A, Ac-DEVD-pNA absorbance 405 nm | 0.11% of 330,000 active | activation, % at 8.5 µM;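 active = activation above the mean of all tested compounds plus 3 SD, cut at about 21% in these data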;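 also: 0% = DMSO alone and 100% = DMSO wells spiked with extra 5 µM PC-3 D3A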
Target sequence (P42574 whole entry D9A/D28A/D175A): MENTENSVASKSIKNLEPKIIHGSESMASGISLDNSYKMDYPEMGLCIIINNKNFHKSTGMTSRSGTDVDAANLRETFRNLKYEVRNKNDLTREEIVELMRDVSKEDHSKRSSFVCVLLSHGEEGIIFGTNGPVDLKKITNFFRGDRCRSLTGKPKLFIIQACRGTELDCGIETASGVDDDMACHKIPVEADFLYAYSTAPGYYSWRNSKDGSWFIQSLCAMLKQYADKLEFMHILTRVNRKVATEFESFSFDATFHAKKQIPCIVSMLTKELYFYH
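Test system: Procaspase-3 D3A mutant, all three cleavage aspartates alanine | Dosing: Single dose, 8.5 µM nominal compound, 0.8% DMSO | Schedule: 1 h preincubation, 2 h reaction | Technique: 405 nm absorbance of p-nitroaniline, reads at 0 and 120 min | Repeats: One well per compound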
CHT PAM = human CHT allosteric activation | B-score at 10 µM | Q9GZV3 | 0.49% of 310,000 active | CHT-expressing cells, membrane potential dye, choline EC20; hits give high values; LV-AA mutant CHT in HEK293 cells;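 active = initial fluorescence not abnormally high and integrated response B-score, plate-corrected, over 3 SD above library mean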
CHT inh = inhibitors of human choline transporter CHT; Q9GZV3; CHT-expressing cells, membrane potential dye, choline response; hits give low values; B-score at 10 µM; 0.86% of 310,000 active; AID 488975;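 active = B-score over 3 SD under the library average, and starting fluorescence ratio not unusually high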;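 also: choline stimulus applied at its EC90 after an EC20 pre-addition; B-score computed on integrated fluorescence ratio after choline addition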
procasp7 counter = counter-screen for procaspase-3 activators: activators of human procaspase-7. recombinant procaspase-7, Ac-DEVD-pNA absorbance 405 nm; D23A/D198A/D206A triple mutant, cannot self-cleave; scale: DMSO 0, 5 µM enzyme 100. activation, % at 8.5 µM. 0.093% of 330,000 active. AID 463210;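 active = percent activation above the screen-wide mean plus 3 SD, cut at about 25% in these data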
Target sequence (P55210 whole entry D23A/D198A/D206A): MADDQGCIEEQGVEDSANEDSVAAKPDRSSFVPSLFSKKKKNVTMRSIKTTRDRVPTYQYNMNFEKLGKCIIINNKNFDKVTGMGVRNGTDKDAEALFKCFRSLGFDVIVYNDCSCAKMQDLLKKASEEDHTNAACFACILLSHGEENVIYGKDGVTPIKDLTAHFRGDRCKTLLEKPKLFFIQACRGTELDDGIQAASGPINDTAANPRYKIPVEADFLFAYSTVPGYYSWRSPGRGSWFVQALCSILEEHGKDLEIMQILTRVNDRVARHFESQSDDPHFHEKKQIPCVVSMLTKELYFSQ
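buffer or medium = Zinc-free HEPES/NaCl buffer, pH 7.4 | material = Procaspase-7 triple mutant (PC-7 D3A) | input = 2 µM procaspase-7 mutant as dispensed | signal = Epi-absorbance of released pNA at 405 nm, two timepoints | timing = 1 h preincubation, 2 h reaction | replicates = singlicate compound testing | evaluation = % activation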
CHT act confirm = human CHT activation, confirmatory screen. CHT-expressing cells, membrane potential dye fluorescence (FDSS); % of choline EC20–EC90 response window; HEK293 expressing CHT LV-AA mutant; choline added at its EC20. 91% of 2,500 active. shares compounds with CHT PAM. activation, % at 10 µM;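 active = primary screen active, with duplicate mean activation above negative control mean plus 3 SD, cut at about 11% in these data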
HEK293 MP dye = counter-screen for CHT activators: effect in parental HEK293 cells | ratio readout change at 10 µM, hits read low | AID 623908 | shares compounds with CHT PAM | membrane potential dye fluorescence (FDSS); measured after EC20 choline addition | 62% of 2,500 active;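 active = duplicate-averaged ratio beyond 3 SD from buffer wells, up or down, though filed actives are nearly all decreases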
* = called active by the depositor; i = inactive; . = not tested or not shown; ! = not active in a repeat. Shown are actives, neighbours in structure and some others; about 1.3% of the full set was active somewhere.

SMILES | procasp3 activ | CHT PAM | CHT inh | procasp7 counter | CHT act confirm | HEK293 MP dye
Cc1c(CCOC(=O)c2cc([N+](=O)[O-])cc([N+](=O)[O-])c2)sc[n+]1CC(=O)c1ccccc1 | -3 | i | i | 0 | 32* | i
CCCCCCn1c(CN2CCN(Cc3ccccc3)CC2)nc2c1c(=O)n(C)c(=O)n2C | 7 | i | i | -2 | 24* | i
CC(C)(C)N(NC(=O)c1ccccc1)C(=O)c1cccc(C(=O)N(NC(=O)c2ccccc2)C(C)(C)C)c1 | -5 | 8.5* | i | 10 | 35* | i
COc1cccc(NC(=O)C(C)N2C(=O)c3ccccc3S2(=O)=O)c1 (stereo not given) | -3 | i | i | 2 | . | .
COc1cc(/C=C2\CCn3c2nc2cc(C(=O)O)ccc2c3=O)ccc1OC(F)F | -8 | i | i | -9 | 26* | -32*
COC(=O)[C@H]1C[C@@H]1[C@H](N)c1ccccc1 | 1 | i | i | 7 | . | .
CN(C)c1ccc(-c2nc3cnccn3c2Nc2ccc3c(c2)OCCO3)cc1 | 1 | 7.1* | i | -2 | 59* | -23*
CC(=O)c1cc(C(=O)N2CCCC(C(=O)c3ccc(Cl)cc3)C2)cs1 (stereo not given) | 0 | i | i | -2 | . | .
CC(C)n1c(SCC(=O)NC2CC2)nnc1C1CC1 | 5 | i | i | 4 | . | .
CCCCc1c(C)nc2cc(-c3ccco3)[nH]n2c1=O | 2 | i | i | -10 | . | .
Cc1ccc(-c2cn(-c3ccccc3)c3[n+]2CCCS3)cc1 | 5 | 6.6*! | i | 5 | 50* | -23*
Cc1ccccc1SCC(=O)OCC(=O)NCc1ccccc1 | 2 | . | . | -2 | . | .
CC(C)(C)n1nnnc1C(c1ccncc1)N1CCN(C2CCCCC2)CC1 (stereo not given) | 5 | i | i | -5 | . | .
CCOC(=O)c1sc(NC(=O)C2CC(=O)N(c3ccc(OC)cc3)C2)nc1C (stereo not given) | 0 | i | i | 0 | . | .
CC(C)(C)c1cc(/C=N/NC(=O)C[n+]2ccccc2)cc(C(C)(C)C)c1O | -2 | i | i | 8 | . | .
CCc1nc2ccc(Cc3ccc4nc(CC)[nH]c4c3)cc2[nH]1 | 3 | 7.1* | i | -4 | 49* | -52*
CC(=O)/C=C/c1ccccc1O | 7 | i | i | 0 | . | .
Brc1ccc2c(c1)OCCOCCOc1cc(Br)ccc1OCCOCCOCCO2 | 7 | 14* | i | -8 | 57* | i
CC1CCCN(CCCNC(=O)C2CC(=O)N(CCc3ccccc3)C2)C1 (stereo not given) | 4 | i | i | 1 | . | .
CCC(C)(C)n1nnnc1C(c1cc(OC)ccc1OC)N1CCN(Cc2ccccc2)CC1 (stereo not given) | 1 | 7.6* | i | 0 | 35* | i
Cc1ccc(Cn2c(SCCN3CCCCC3)nc3c2c(=O)[nH]c(=O)n3C)cc1 | -24 | 6.5* | i | -29 | 53* | -50*
CC1CSc2n(-c3cccc(C(F)(F)F)c3)cc(-c3ccccc3)[n+]21 (stereo not given) | -4 | i | i | 0 | 50* | -31*
CCCCCOc1ccc(Br)cc1/C(C)=N/NC1=NCCN1 | 6 | 8.7* | i | 11 | 55* | i
CCCC(c1nnnn1CS(=O)(=O)c1ccc(C)cc1)N1CCN(c2ccccc2)CC1 (stereo not given) | 3 | 7* | i | 2 | 14* | i
C[C@H]1CN([C@@H](C)CO)C(=O)c2cc(NC(=O)c3ccncc3)ccc2O[C@H]1CN(C)Cc1ccc(C(=O)O)cc1 | 9 | . | . | 9 | . | .
SMILES | procasp3 activ | CHT PAM | CHT inh | procasp7 counter | CHT act confirm | HEK293 MP dye
N#Cc1ccc(-c2cn(-c3ccccc3)c3[n+]2CCCS3)cc1 | 0 | 10* | i | 2 | 62* | -65*
O=C(C1CCCN(Cc2ccc([N+](=O)[O-])cc2)C1)N1CCCCC1 (stereo not given) | 2 | i | i | -2 | . | .
O=C(COc1ccc(Cl)cc1Cl)NNC(=S)NC(=O)c1ccco1 | -9 | i | i | -4 | . | .
Cn1c2ccccc2c(=O)c2cc(C#Cc3ccccn3)ccc21 | -6 | i | i | 1 | . | .
CCOC(=O)[C@@H]1[C@H]2COc3ccc(Br)cc3[C@@H]2N2C(=O)N(c3ccccc3)C(=O)[C@@]12C | 8 | 8.7* | i | -5 | 20* | i
COc1ccccc1C(=O)Nc1ccnn1C1CCN(C/C=C/c2ccc(F)cc2)CC1 | 6 | i | i | 9 | 7 | i
COc1ccccc1CNc1cc(CSc2ccc(Cl)cc2)nc(C)n1 | 2 | i | i | 2 | 23* | i
Cn1c(=NC(=O)C2=NNC(=O)CC2)sc2ccccc21 | -2 | 6.9* | i | 9 | 54* | -32*
Cc1cccn2c(=O)c(C=C(C#N)C#N)c(N3CCN(c4ccccc4)CC3)nc12 | . | i | i | . | . | .
COc1ccc(Br)cc1/C=N/NC(=O)c1cc(OC)c(OC)c(OC)c1 | 1 | i | i | 1 | . | .
C[C@H]1CCC(=O)N([C@H](COc2ccccc2)Cc2ccccc2)CC1 | 4 | 6.3* | i | -2 | 40* | i
CCc1ccc(-n2cc(-c3ccc(F)cc3)[n+]3c2SCCC3)cc1 | -10 | 14* | i | 5 | 82* | i
COc1ccc(C(=O)O)cc1S(=O)(=O)NCc1ccncc1 | 4 | . | . | 10 | . | .
Cc1ccc(C)c(C(=O)COC(=O)c2ccc(C)c(S(=O)(=O)N3CCOCC3)c2)c1 | -5 | . | . | -15 | . | .
Cc1ccc(N/C(N)=N/c2nc(CSc3nnc(C)s3)cc(=O)[nH]2)c(C)c1 | 9 | 6.9* | i | 5 | 24* | i
Cn1cnnc1SCC(=O)N/N=C/c1ccc(OCC(N)=O)cc1 | 4 | i | i | 3 | . | .
CCCNC(=S)N1CCC(C(=O)c2ccc(Cl)cc2)CC1 | -2 | i | i | 1 | . | .
COc1cc(-c2nnc(SCC(=O)N(Cc3ccccc3)C(C)(C)C)o2)cc(OC)c1OC | 9 | 7.9* | i | -1 | 1 | i
CCN(CC)S(=O)(=O)c1cc(C(=O)OC(C)C(=O)NCc2ccco2)ccc1C (stereo not given) | -7 | . | . | -4 | . | .
COc1ccc(Nc2nc(-c3cccs3)nc3ccccc23)c(OC)c1 | -2 | 8* | i | 2 | 9.8* | i
COc1ccccc1C(C)NC(=O)c1ccccc1SCC(=O)N1CCCC1 (stereo not given) | 4 | i | i | 6 | . | .
COc1ccc2nc(SCC(=O)NCc3ccc(S(N)(=O)=O)cc3)[nH]c2c1 | 0 | i | i | 0 | . | .
COc1ccccc1CN(Cc1cc2c(C)ccc(C)c2[nH]c1=O)Cc1nnnn1Cc1ccco1 | 5 | 6.4* | i | 8 | 17* | i
CC(C)(C)OC(=O)n1cc(C(=O)c2ccccc2O)cn1 | -5 | i | i | 1 | . | .
CCCCCn1c2c(c(=N)c3ccccc31)CCC2 | -5 | 6.7* | i | -6 | 41* | -65*

Screening data from PubChem BioAssay.
